Measurements reported in ChEMBL document CHEMBL1221164, “Small molecules that delay S phase suppress a zebrafish bmyb mutant” (2005).
Active and inactive are the calls of the source. The calls are words filed in the database; no cut-off is given here.

Experiments:
Danio rerio [1] = organism: Danio rerio; assay: Inhibition of B-myb-mediated mitotic deffects in zebrafish bmyb mutant crb embryos at 50 mM
Procedure, shortened: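 crb heterozygote intercross embryos exposed from 4 hpf to 24 hpf at 28.5 °C in E3 with 1% DMSO (aphidicolin […]; hydroxyurea 50 mM). Fixed in 4% paraformaldehyde, whole-mount stained for phospho-histone H3 (Ser10), genotyped by RFLP. pH3-positive cells counted in the tail distal to the yolk extension, or mutant phenotype scored by eye.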

Danio rerio [2] = organism: Danio rerio; assay: Inhibition of B-myb-mediated mitotic deffects in zebrafish bmyb mutant embryo assessed as intra-Sphase and G2/M checkpoint inhibition at 10 ug/ml
Procedure, shortened: (§1)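 crb embryos given 2 mM caffeine or none at 4 hpf. Thirty minutes later […] aphidicolin added, then incubated overnight to 24 hpf at 28.5 °C in E3 with 1% DMSO. Mitotic accumulation read by whole-mount phospho-histone H3 staining, with pH3-positive cells counted in the tail distal to the yolk extension.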

Danio rerio [3] = organism: Danio rerio; assay: Inhibition of B-myb-mediated mitotic deffects in zebrafish bmyb mutant embryo assessed as intra-Sphase and G2/M checkpoint inhibition in presence of 2 mM caffeine at 10 ug/ml; procedure, shortened: as §1
Danio rerio [4] = organism: Danio rerio; assay: Inhibition of B-myb-mediated mitotic deffects in zebrafish bmyb mutant crb embryos at 50 mM
Danio rerio [5] = organism: Danio rerio; assay: Inhibition of B-myb-mediated mitotic deffects in zebrafish bmyb mutant crb embryos assessed as number of centrosomes in pH3 -positive cells at […] at 24 hrs post fertilization by pH3 and gamma tubulin staining; type: cell-based
Procedure, shortened: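 Centrosomes detected with a monoclonal anti-γ-tubulin antibody (1:1,000) in embryos treated overnight with […] drug.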

B-myb (Danio rerio) [6] = molecular target: T1, B-myb (Danio rerio) (UniProt Q4KMF7); assay: Inhibition of B-myb-mediated mitotic deffects in wild-type Zebrafish assessed as suppression of cells without spindles at […] at 24 hrs post fertilization by pH3 and alpha tubulin staining
T1 sequence (whole entry): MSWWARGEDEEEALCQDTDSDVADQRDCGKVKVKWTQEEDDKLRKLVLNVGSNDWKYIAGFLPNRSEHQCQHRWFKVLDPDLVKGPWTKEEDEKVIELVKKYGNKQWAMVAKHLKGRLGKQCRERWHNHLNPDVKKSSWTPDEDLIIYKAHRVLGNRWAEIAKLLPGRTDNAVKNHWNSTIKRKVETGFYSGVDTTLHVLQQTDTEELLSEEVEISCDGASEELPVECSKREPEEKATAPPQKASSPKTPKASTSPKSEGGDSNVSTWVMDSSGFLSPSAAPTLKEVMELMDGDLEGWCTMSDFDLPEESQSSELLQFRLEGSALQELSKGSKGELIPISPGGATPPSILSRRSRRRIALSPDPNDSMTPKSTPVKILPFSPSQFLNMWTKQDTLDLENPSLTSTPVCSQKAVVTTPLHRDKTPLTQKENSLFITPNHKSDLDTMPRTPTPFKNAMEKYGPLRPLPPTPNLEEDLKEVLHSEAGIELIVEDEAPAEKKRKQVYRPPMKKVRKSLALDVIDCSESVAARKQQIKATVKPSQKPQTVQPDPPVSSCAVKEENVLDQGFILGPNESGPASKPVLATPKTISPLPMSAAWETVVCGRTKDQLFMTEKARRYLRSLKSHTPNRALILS
Procedure, shortened: (§2)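 Embryos treated overnight with […] drug, then double-stained for α-tubulin and pH3. Spindles counted in the body distal to the yolk ball. DAPI-stained cells with condensed chromatin counted manually in one field at the tail tip.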

Danio rerio [7] = organism: Danio rerio; assay: Inhibition of B-myb-mediated mitotic deffects in zebrafish bmyb mutant crb embryos assessed as suppression of cells without spindles at […] at 24 hrs post fertilization by pH3 and alpha tubulin staining; procedure, shortened: as §2
B-myb (Danio rerio) [8] = molecular target: T1, B-myb (Danio rerio); assay: Inhibition of B-myb-mediated mitotic deffects in wild-type zebrafish assessed as suppression of apoptosis at […] at 24 hrs post fertilization by TUNEL assay
Procedure, shortened: (§3)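 Embryos treated overnight (from 4 hpf) with […] drug, washed at 24 hpf. Apoptosis read by TUNEL staining at 24 hpf, and by brain opacity morphology at 30 hpf.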

Danio rerio [9] = organism: Danio rerio; assay: Inhibition of B-myb-mediated mitotic deffects in zebrafish bmyb mutant crb embryos assessed as suppression of apoptosis at […] at 24 hrs post fertilization by TUNEL assay; procedure, shortened: as §3
B-myb (Danio rerio) [10] = molecular target: T1, B-myb (Danio rerio); assay: Inhibition of B-myb mediated mitotic deffects in wild-type zebrafish assessed as suppression of polyploidy at […] at 24 hrs post fertilization […]
Procedure, shortened: (§4)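 Control and treated embryos, […] overnight, disaggregated and DNA content (2n/4n/8n) measured by flow cytometry. Individual-embryo FACS used a cell-suspension aliquot for genotyping.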

Danio rerio [11] = organism: Danio rerio; assay: Inhibition of B-myb-mediated mitotic deffects in zebrafish bmyb mutant crb embryos assessed as suppression of polyploidy at […] at 24 hrs post fertilization […]; procedure, shortened: as §4
Danio rerio [12] = organism: Danio rerio; assay: Inhibition of B-myb-mediated mitotic deffects in zebrafish bmyb mutant crb embryos
Procedure, shortened: (§5)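 crb heterozygote incrosses; embryos in E3 with 1% DMSO at 28.5 °C, compound added at 4 hpf and kept until 24 hpf ([…] except in dose-response). Fixed in 4% paraformaldehyde and whole-mount stained for serine-10-phosphorylated histone H3. All pH3-positive cells in the tail distal to the yolk extension counted, at least five embryos per condition. Embryos genotyped by RFLP. ED50 from dose-response.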

Danio rerio [13] = organism: Danio rerio; assay: Inhibition of B-myb-mediated mitotic deffects in zebrafish bmyb mutant crb embryos at […]; details: TDE = time-dependent effect; procedure, shortened: as §5
B-myb (Danio rerio) [14] = molecular target: T1, B-myb (Danio rerio); assay: Inhibition of B-myb-mediated mitotic deffects in wild-type zebrafish assessed as number of centrosomes in pH3 -positive cells at […] at 24 hrs post fertilization by pH3 and […] staining; type: cell-based
Danio rerio [15] = organism: Danio rerio; assay: Inhibition of B-myb-mediated mitotic deffects in zebrafish bmyb mutant crb embryos assessed as reduction in abnormalities in mitotic spindle by pH3 and alpha tubulin staining; details: concentration not given here; procedure, shortened: as §2
Danio rerio [16] = organism: Danio rerio; assay: Inhibition of B-myb-mediated mitotic deffects in zebrafish bmyb mutant crb embryos assessed as prometaphase arrest at 10 uM by pH3 and alpha tubulin staining
B-myb (Danio rerio) [17] = molecular target: T1, B-myb (Danio rerio); assay: Inhibition of B-myb-mediated mitotic deffects in wild-type zebrafish embryo assessed as accumulation of cells in early S phase at […] at 24 hrs post fertilization for 6 hrs by flow cytometry
Procedure, shortened: (§6)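 Wild-type embryos exposed 24–30 hpf (6 h at 28.5 °C) to […] drug. Embryos disaggregated, immunostained for pH3 and DNA content measured by flow cytometry (G1/S/G2M fractions). For S-phase confirmation, embryos labelled with BrdU and incorporation read by whole-mount immunostaining and FACS.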

B-myb (Danio rerio) [18] = molecular target: T1, B-myb (Danio rerio); assay: Inhibition of B-myb-mediated mitotic deffects in wild-type zebrafish embryo assessed as accumulation of cells in early S phase at […] at 24 hrs post fertilization for 6 hrs by flow cytometry in presence of 10 mM BrdU; procedure, shortened: as §6
Danio rerio [19] = organism: Danio rerio; assay: Inhibition of B-myb-mediated mitotic deffects in zebrafish bmyb mutant crb embryos assessed as increase in cyclin B1 mRNA expression
Procedure, shortened: (§7)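 Wild-type and crb embryos treated with […] drug, then whole-mount in situ hybridization for cyclin B1.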

B-myb (Danio rerio) [20] = molecular target: T1, B-myb (Danio rerio); assay: Inhibition of B-myb-mediated mitotic deffects in wild-type zebrafish assessed as increase in cyclin B1 mRNA expression; procedure, shortened: as §7
[21] = Induction of S to M phase cell cycle progression in zebrafish bmyb mutant embryo cells assessed as Brdu incorporation; type: functional, Danio rerio
Danio rerio [22] = organism: Danio rerio; assay: Inhibition of B-myb-mediated mitotic deffects in zebrafish bmyb mutant embryo assessed as increase in mitotic cells with condensed chromatin at 10 uM by pH3 and alpha tubulin staining; type: cell-based

In the case of `C[C@@]1(CO)[C@H](O)CC[C@@]2(C)[C@H]1CC[C@H]1C[C@@H]3C[C@@]12CC[C@]3(O)CO`, the inhibition (Danio rerio [1]) is reported as “Active”, the inhibition (Danio rerio [2]) is reported as “Active” and the inhibition (Danio rerio [3]) is reported as “Active”. For the same compound, the inhibition (Danio rerio [4]) was “Active”.
For `O=C(Nc1ncccc1O)C12CC3CC(CC(C3)C1)C2` [PERSYNTHAMIDE], the inhibition (Danio rerio [5]) was “Active”, the inhibition (B-myb (Danio rerio) [6]) was “Active” and the inhibition (Danio rerio [7]) was “Active”. The inhibition (B-myb (Danio rerio) [8]) was “Active”, the inhibition (Danio rerio [9]) was “Active” and the inhibition (B-myb (Danio rerio) [10]) was “Active”. The inhibition (Danio rerio [11]) was “Active”, the ED50 (Danio rerio [12]) was 5 µM and the inhibition (Danio rerio [13]) was “tde”. For the same compound, the inhibition (B-myb (Danio rerio) [14]) was “Active”, the inhibition (Danio rerio [15]) was 55% and the inhibition (Danio rerio [16]) was “Active”. The inhibition (B-myb (Danio rerio) [17]) was “Active”, the inhibition (B-myb (Danio rerio) [18]) was “Active” and the inhibition (Danio rerio [19]) was “Active”. For the same compound, the inhibition (B-myb (Danio rerio) [20]) was “Active”, the Activity [21] was 60% and the fold change (FC) (Danio rerio [22]) was 4.
With `NC(=O)NO` the inhibition (Danio rerio [1]) was “Active” and the inhibition (Danio rerio [4]) was “Active”.
